The target in one data set is T1, Lysyl oxidase homolog 3 (Homo sapiens, UniProt P58215).
T1 sequence (P58215 whole entry): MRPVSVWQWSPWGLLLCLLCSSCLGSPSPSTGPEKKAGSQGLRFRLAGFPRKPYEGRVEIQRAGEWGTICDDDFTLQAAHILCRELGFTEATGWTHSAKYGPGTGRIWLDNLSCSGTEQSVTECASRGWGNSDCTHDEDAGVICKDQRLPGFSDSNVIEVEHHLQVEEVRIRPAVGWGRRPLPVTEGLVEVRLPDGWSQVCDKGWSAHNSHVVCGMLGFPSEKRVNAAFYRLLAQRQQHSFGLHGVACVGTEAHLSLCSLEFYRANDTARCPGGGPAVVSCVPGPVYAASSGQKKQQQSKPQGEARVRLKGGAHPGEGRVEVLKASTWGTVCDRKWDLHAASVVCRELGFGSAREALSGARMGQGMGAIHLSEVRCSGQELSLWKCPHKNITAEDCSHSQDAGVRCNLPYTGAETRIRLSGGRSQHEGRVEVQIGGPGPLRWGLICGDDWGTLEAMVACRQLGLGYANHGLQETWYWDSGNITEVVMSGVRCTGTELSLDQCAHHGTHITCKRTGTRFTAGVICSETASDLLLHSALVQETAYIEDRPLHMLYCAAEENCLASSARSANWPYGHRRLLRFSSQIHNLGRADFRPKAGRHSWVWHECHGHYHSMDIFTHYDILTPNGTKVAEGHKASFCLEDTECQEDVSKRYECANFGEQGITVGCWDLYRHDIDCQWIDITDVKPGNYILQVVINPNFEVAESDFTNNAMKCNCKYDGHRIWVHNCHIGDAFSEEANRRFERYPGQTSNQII
In words: Inhibition of recombinant human C-terminal His10-tagged LOXL3 (1 to 753 residues) assessed as reduction in H2O2 production using DAP as substrate preincubated for 2 hrs followed by substrate addition measured every 2 minutes for 50 minutes by Amplex red dye based fluorescence assay.

A further data set deals with T2, Lysyl oxidase homolog 2 (Rattus norvegicus, UniProt B5DF27).
T2 sequence (B5DF27 whole entry): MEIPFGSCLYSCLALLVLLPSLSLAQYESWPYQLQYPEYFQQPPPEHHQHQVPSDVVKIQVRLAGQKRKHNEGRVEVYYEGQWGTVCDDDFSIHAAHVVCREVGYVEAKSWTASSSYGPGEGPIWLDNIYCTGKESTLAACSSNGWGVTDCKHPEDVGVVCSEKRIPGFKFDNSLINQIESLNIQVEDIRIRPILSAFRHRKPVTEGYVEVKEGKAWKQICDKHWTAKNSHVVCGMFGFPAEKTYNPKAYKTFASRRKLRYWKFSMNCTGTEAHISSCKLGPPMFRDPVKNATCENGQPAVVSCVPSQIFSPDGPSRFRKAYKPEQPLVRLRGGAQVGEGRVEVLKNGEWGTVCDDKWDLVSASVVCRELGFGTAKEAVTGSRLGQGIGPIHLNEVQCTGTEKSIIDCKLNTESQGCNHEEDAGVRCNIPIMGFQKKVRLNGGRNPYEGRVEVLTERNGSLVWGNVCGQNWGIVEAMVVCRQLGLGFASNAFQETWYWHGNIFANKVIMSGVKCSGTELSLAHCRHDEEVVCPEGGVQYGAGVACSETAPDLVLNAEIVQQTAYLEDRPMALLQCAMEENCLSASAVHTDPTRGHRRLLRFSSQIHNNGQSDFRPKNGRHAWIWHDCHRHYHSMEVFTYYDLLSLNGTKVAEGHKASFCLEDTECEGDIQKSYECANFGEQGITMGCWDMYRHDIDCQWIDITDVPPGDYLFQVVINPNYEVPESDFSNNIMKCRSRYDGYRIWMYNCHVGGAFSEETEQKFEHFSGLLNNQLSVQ
As to the kind of experiment: Inhibition of full length recombinant rat LOXL2 expressed in CHO cells assessed as reduction in H2O2 production using DAP as substrate preincubated for 2 hrs followed by substrate addition measured every 2 minutes for 50 minutes in presence of BSA by Amplex red dye based fluorescence assay. A digest of the protocol:
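Rodent LOXL2 is tested under the same conditions as the BSA-supplemented assay: conditioned media plus BSA, with DAP as substrate and Amplex Red detection of H2O2. Species are mouse and rat. IC50 is the geometric mean x/÷ geometric standard deviation from 3 determinations.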

Data set [1] addresses T3, Amine oxidase [flavin-containing] B (Homo sapiens, UniProt P27338).
T3 sequence (P27338 whole entry): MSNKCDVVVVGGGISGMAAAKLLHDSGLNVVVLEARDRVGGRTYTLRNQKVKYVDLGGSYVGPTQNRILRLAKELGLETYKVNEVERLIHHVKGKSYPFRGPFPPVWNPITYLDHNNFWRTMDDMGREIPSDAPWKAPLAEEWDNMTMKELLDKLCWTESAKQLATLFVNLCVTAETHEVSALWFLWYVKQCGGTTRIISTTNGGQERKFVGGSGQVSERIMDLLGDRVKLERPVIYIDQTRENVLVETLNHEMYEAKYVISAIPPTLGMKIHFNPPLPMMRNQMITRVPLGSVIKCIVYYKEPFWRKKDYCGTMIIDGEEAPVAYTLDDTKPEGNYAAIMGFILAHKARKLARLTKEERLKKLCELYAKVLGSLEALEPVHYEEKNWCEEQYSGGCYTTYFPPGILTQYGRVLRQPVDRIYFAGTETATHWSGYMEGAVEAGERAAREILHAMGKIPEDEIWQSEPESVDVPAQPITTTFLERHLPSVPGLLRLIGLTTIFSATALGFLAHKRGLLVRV
In words: Inhibition of recombinant human MAO-B at 30 uM using benzylamine as substrate preincubated for 2 hrs followed by substrate addition measured every 30 secs for 10 minutes by Amplex red dye based fluorescence assay.

Another data set concerns the target Cytochrome P450 2C9 (Homo sapiens, UniProt P11712). As to the kind of experiment: Inhibition of CYP2C9 (unknown origin). It counts as ADME.

A value given as a limit tells only on which side of the number the result lay.

From ChEMBL document CHEMBL3994667, “Small Molecule Lysyl Oxidase-like 2 (LOXL2) Inhibitors: The Identification of an Inhibitor Selective for LOXL2 over LOX” (ACS Med Chem Lett, 2017) come the findings set out here.

Sequence of Cytochrome P450 2C9 (P11712 whole entry): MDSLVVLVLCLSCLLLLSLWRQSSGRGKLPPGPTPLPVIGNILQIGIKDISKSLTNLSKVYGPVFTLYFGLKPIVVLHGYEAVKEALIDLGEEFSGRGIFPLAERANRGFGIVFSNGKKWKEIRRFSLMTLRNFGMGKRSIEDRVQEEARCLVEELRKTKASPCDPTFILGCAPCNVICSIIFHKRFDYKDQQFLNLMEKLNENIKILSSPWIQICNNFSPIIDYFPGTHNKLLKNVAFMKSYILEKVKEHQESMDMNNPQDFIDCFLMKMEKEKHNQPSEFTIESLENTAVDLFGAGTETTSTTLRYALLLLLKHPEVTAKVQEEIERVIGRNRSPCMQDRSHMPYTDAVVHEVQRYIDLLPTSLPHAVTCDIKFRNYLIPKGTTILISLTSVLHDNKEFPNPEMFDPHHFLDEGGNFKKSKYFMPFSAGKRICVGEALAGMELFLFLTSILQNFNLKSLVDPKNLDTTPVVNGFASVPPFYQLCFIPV

For orientation: IC50 means the concentration that inhibits the measured activity by half. As to `NCc1ccnc(Cl)c1`, the IC50 at Lysyl oxidase homolog 3 was 214 nM; at Lysyl oxidase homolog 2 it was 136 nM; against Cytochrome P450 2C9, greater than 30000 nM. Moreover, the “inhibition (INH)” value in data set [1] is “Not Active”.
